The target of series [1] is T1, Metabotropic glutamate receptor 5 (Rattus norvegicus, UniProt P31424). The series can be described thus: Ability to displace [3H]3-methoxy-5-(pyridin-2-ylethynyl)pyridine from binding to metabotropic glutamate receptor 5 in rat cortical membranes. The format is cell membranes.
Series [2] concerns the target T1, Metabotropic glutamate receptor 5. The series can be described thus: In vitro functional activity measured by changes in cytosolic [Ca2+] concentrations against rat metabotropic glutamate receptor 5. In short, it runs like this: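 A cell-based, high-throughput functional assay followed changes in cytosolic Ca2+ concentration by fluorescence detection.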
Series [3] in a line: Maximum concentration in rat upon oral administration at a dose of 10 mg/kg; n = 3. The series is classed as ADME, organism-based. Also noted: dose 10 mg/kg, route oral. To be noted: in vivo. The method, boiled down: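 Sprague–Dawley rats (n = 3 per group) were given 10 mg/kg orally for pharmacokinetic profiling.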
The nature of series [4]: Half life in rat upon intravenous administration at a dose of 2 mg/kg; n = 2. The series is classed as ADME, organism-based. More on the design: dose 2 mg/kg, route intravenous. To be noted: in vivo. In short, it runs like this:
(§1)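 Sprague–Dawley rats (n = 2 per group) were given 2 mg/kg by the intravenous route for pharmacokinetic profiling.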

Series [5] can be described thus: Clearance in rat upon intravenous administration at a dose of 2 mg/kg; n = 2. The series is classed as ADME, organism-based. More on the design: dose 2 mg/kg, route intravenous. Particulars: plasma, read-out: Clp. The method, boiled down:
as §1

Series [6] in a line: Volume of distribution in rat upon intravenous administration at a dose of 2 mg/kg; n = 2. The format is ADME, organism-based. More on the design: dose 2 mg/kg, route intravenous. Particulars: in vivo. In short, it runs like this: as §1
Series [7] is described as follows: Oral bioavailability in rat (dose 10 mg/kg p.o.). The format is ADME, organism-based. Particulars: in vivo. In short, it runs like this: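 Rat pharmacokinetics compared oral dosing at 10 mg/kg (n = 3 Sprague–Dawley rats/group) with intravenous dosing at 2 mg/kg (n = 2 rats/group).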
In series [8] the test system is Rattus norvegicus. As to the kind of experiment: Effective dose for maximum occupancy in rat upon oral administration measured 30 min post administration; n = 6 - 7.
Series [9] has as its system Rattus norvegicus. As to the kind of experiment: Brain penetration measured by compound levels in brain at a dose of 3 mg/kg upon intraperitoneal after 1 hr. The series is classed as functional. In short, it runs like this:
(§2)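 Sprague–Dawley rats were dosed intraperitoneally at 10 or 3 mg/kg. Drug levels (µM) in brain and plasma were measured 1 h after dosing, and brain/plasma was expressed as a percentage.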

The subject of series [10] is Rattus norvegicus. As to the kind of experiment: Brain penetration measured by compound levels in plasma at a dose of 3 mg/kg upon intraperitoneal after 1 hr. The format is functional, organism-based. More on the design: dose 3 mg/kg. The method, boiled down: as §2
The species entered for series [11] is Rattus norvegicus. The series can be described thus: Ratio of compound levels in brain to that of plasma level was determined. The series is classed as functional. The method, boiled down: as §2
Series [12] has as its system Rattus norvegicus. The series can be described thus: Effective dose for maximum occupancy in rat upon intraperitoneal administration measured 1 hr post administration; n = 5 - 6. The format is functional. The method, boiled down:
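Receptor occupancy was measured in Sprague–Dawley rats (n = 5–6 per group) 1 h after intraperitoneal dosing. ED50 is given in mg/kg ip.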

The subject of series [13] is Rattus norvegicus. The series can be described thus: Brain penetration measured by compound levels in plasma at a dose of 10 mg/kg upon intraperitoneal after 1 hr. The format is functional, organism-based. Also noted: dose 10 mg/kg. The method, boiled down: as §2
Series [14] has as its system Rattus norvegicus. The series can be described thus: Brain penetration measured by compound levels in brain at a dose of 10 mg/kg upon intraperitoneal after 1 hr. The series is classed as functional. The method, boiled down: as §2

As usually defined, the Ki is a dissociation constant, usually derived from enzyme kinetics or from competition with a known ligand. The low end stands for higher affinity, the high end for lower affinity. As usually defined, the IC50 is the concentration at which inhibition is half-maximal. Low values mean greater potency in that assay, high ones weaker potency in that assay. For orientation: Cmax means the maximum level reached in the sampled fluid or tissue. What is called half-life is how long it takes for the measured level to halve. One may read the Vd as a proportionality between amount in the body and measured concentration, not a real space. The bioavailability is the share of a dose that reaches the circulation, judged against a reference dose that is usually intravenous. Read a low bioavailability as poor availability.

T1 sequence (P31424 whole entry): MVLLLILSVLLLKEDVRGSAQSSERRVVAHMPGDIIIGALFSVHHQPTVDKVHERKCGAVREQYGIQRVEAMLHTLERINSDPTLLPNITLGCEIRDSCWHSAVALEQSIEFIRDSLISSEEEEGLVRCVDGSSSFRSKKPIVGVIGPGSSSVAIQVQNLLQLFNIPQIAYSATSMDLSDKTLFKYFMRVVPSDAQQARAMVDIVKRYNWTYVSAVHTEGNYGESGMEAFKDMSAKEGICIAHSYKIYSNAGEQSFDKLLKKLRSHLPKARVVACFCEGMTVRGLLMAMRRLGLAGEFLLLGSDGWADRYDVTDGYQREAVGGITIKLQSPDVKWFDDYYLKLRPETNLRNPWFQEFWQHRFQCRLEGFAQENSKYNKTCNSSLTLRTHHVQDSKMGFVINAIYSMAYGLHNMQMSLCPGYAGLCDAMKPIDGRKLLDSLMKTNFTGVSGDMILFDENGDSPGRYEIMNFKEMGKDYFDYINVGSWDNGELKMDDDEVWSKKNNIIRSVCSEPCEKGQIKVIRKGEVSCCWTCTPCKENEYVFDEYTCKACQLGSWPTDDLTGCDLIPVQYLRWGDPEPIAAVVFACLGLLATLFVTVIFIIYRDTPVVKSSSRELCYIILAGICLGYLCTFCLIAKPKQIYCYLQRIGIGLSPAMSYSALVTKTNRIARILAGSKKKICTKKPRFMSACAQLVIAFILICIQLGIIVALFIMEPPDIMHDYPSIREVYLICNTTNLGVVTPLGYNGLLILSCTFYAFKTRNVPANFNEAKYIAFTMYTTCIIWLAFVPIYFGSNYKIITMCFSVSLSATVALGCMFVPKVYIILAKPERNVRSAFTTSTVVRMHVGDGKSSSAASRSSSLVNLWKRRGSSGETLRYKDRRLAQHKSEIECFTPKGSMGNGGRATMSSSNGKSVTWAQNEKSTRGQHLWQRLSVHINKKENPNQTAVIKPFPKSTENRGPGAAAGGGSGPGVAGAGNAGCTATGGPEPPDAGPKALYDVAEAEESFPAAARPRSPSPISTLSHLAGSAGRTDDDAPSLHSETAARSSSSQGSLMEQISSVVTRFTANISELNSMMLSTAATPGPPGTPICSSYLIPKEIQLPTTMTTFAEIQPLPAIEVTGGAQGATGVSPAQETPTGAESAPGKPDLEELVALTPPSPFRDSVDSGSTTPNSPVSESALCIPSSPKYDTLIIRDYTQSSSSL

Compound `c1ccc(-c2nnn(-c3cccc(-c4cccnc4)c3)n2)nc1` had a Ki in [1] of 0.069 µM. In series [2], this compound had an IC50 of 0.063 µM.

Turning to `N#Cc1ccc(Cl)c(-n2nnc(-c3ccccn3)n2)c1`, the Ki in series [1] was more than 0.6 µM. This compound also showed an IC50 in series [2] of 0.334 µM.

In series [1], `N#Cc1cc(OCc2ccccc2)cc(-n2nnc(-c3ccccn3)n2)c1` came in with a Ki of more than 0.6 µM. Besides, the IC50 in [2] was more than 1 µM.

The compound `N#Cc1cc(O)cc(-n2nnc(-c3ccccn3)n2)c1` came in with a Ki in series [1] of 0.318 µM. Half-maximal inhibition in series [2] (IC50) was put at 0.562 µM.

As to `Cc1cc(C#N)cc(-n2nnc(-c3ccccn3)n2)c1`, in series [3], the highest level (Cmax) was 800 nM. The same compound displayed a Ki in [1] of 0.007 µM. The compound further gave an IC50 in series [2] of 0.006 µM. In series [4], this compound gave a half-life of 0.4 h. For the same compound, in series [5], the clearance is 50 mL/min/kg. Also, the Vd in series [6] was found to be 1.4 L/kg. The bioavailability in series [7] was found to be 15%.

`N#Cc1cc(-n2nnc(-c3ccccn3)n2)cc([N+](=O)[O-])c1`: in series [1], the affinity corresponds to a Ki of 0.042 µM. The IC50 in series [2] was found to be 0.042 µM.

On to `N#Cc1cc(-n2nnc(-c3ccccn3)n2)ccc1Cl`, for which the Ki in [1] is more than 0.6 µM. Further, in series [2], the IC50 was 0.722 µM.

Turning to `N#Cc1cc(Oc2cccnc2)cc(-n2nnc(-c3ccccn3)n2)c1`, the affinity in series [1], expressed as Ki, was 0.016 µM. Further, the IC50 in [2] was 0.015 µM.

In [1], `N#Cc1cc(N)cc(-n2nnc(-c3ccccn3)n2)c1` gave a Ki of 0.095 µM. Moreover, it took 0.308 µM to reach half-maximal inhibition in series [2] (IC50).

`N#Cc1cc(OCC2CC2)cc(-n2nnc(-c3ccccn3)n2)c1` yielded a Ki in series [1] of 0.271 µM. Also, the IC50 in series [2] turned out to be 0.975 µM.

Regarding `N#Cc1cc(F)cc(-n2nnc(-c3ncc[nH]3)n2)c1`, the IC50 in series [2] stood at 0.047 µM.

With `N#Cc1cc(F)cc(-n2nnc(-c3ccccn3)n2)c1`, the “Occ ED50” value turned out to be 3.6 mg/kg in [8] and 1.3 mg/kg in series [12]. Also, in series [4], the half-life was 2.9 h. For the same compound, the Brain levels in series [9] worked out at 2.4 µM. The compound further registered a Plasma levels in [10] of 2.7 µM. Also, the Brain/Plasma in series [11] came out at 90%.

For the compound `N#Cc1cccc(-n2nnc(-c3ncc[nH]3)n2)c1`, it took 0.077 µM to reach half-maximal inhibition in [2] (IC50).

`N#Cc1cc(C#N)cc(-n2nnc(-c3ccccn3)n2)c1` displayed a Ki in series [1] of 0.018 µM. Also, in series [2], the IC50 was determined as 0.034 µM.

With `COc1cc(C#N)cc(-n2nnc(-c3ccccn3)n2)c1`, the affinity in series [1] corresponds to a Ki of 0.006 µM. In addition, the IC50 in [2] is 0.01 µM.

As for `Clc1cccc(-n2nnc(-c3ccccn3)n2)c1Cl`, the Ki in series [1] is more than 0.6 µM. The same compound came in with an IC50 in series [2] of 1.27 µM.

In [1], `N#Cc1cc(Cl)cc(-n2nnc(-c3ccccn3)n2)c1` gave an inhibitory constant (Ki) of 0.026 µM. For the same compound, inhibition in series [2] was half-maximal at 0.007 µM (IC50).

In series [1], `N#Cc1cc(F)cc(-n2ccc(-c3ccccn3)c2)c1` displayed a Ki of 0.005 µM. This compound returned an IC50 in series [2] of 0.003 µM.

For `N#Cc1cccc(-n2nnc(-c3ccccn3)n2)c1`, the “Occ ED50” value in series [8] and in series [12] was 3 mg/kg in each case. This compound also yielded a 50% inhibitory concentration (IC50) in series [2] of 0.073 µM. The half-life in series [4] was 6.9 h. In [13], this compound had a Plasma levels of 10 µM. For the same compound, the clearance in series [5] is 33 mL/min/kg. For the same compound, the Vd in series [6] came to 5 L/kg. The Brain/Plasma in [11] is listed as 150%. For the same compound, the bioavailability in [7] worked out at 100%. The compound further registered a Brain levels in series [14] of 15 µM.

As for `N#Cc1cccc(-n2ccc(-c3ccccn3)c2)c1`, the Ki in [1] is more than 0.6 µM. The midpoint of inhibition in series [2], the IC50, lay at 0.19 µM.
